In ChEMBL document CHEMBL3593173, “Discovery of novel N-(5-(tert-butyl)isoxazol-3-yl)-N'-phenylurea analogs as potent FLT3 inhibitors and evaluation of their activity against acute myeloid leukemia in vitro and in vivo” (Bioorg Med Chem, 2015):

System: MV4-11
Assay: Cytotoxicity against human MV4-11 cells incubated for 72 hrs by MTT assay
Type: functional, cell-based
Conditions: MV4-11, 72 h
Method in brief: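 Leukemia cells were grown with 10% FBS at 37 °C in 5% CO₂; MV4-11 was kept in IMDM. Cells were seeded at 1–4 × 10⁴ per well, and an equal volume of medium containing increasing inhibitor concentrations was added. MTT was added for 2–4 h, formazan was dissolved in DMSO, and OD was read at 570 nm to derive IC50.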

Work on `CCOc1ccn2cc(-c3ccc(NC(=O)Nc4cc(C(C)(C)C)on4)cc3)nc2c1` yielded an IC50 of 11.6 nM.
`Cc1ccc2nc(-c3ccc(NC(=O)Nc4cc(C(C)(C)C)on4)cc3)cn2c1` gave an IC50 of 4.08 nM.
Compound `CC(C)(C)c1cc(NC(=O)Nc2ccc(-c3cn4ncccc4n3)cc2)no1` has an IC50 of 59 nM.
`CC(C)(C)c1cc(NC(=O)Nc2ccc(-c3cn4cc(C5CC5)ccc4n3)cc2)no1` was tested, and the IC50 was 15.8 nM.
`CC(=O)Oc1ccn2cc(-c3ccc(NC(=O)Nc4cc(C(C)(C)C)on4)cc3)nc2c1` was tested, and the IC50 was 29.4 nM.
`CC(C)(C)c1cc(NC(=O)Nc2ccc(-c3cn4c(Cl)cccc4n3)cc2)no1` gave an IC50 of 56.1 nM.
Compound `CC(C)(C)c1cc(NC(=O)Nc2ccc(-c3cn4cccc(C(F)(F)F)c4n3)cc2)no1` has an IC50 of over 900 nM.
